Reference: ChEMBL document CHEMBL4513216, “Probing the Open Global Health Chemical Diversity Library for Multistage-Active Starting Points for Next-Generation Antimalarials” (ACS Infect Dis, 2020)

Test: Toxicity liver stage against HepG2, at 10uM
Type: cell-based
Design: test concentration 10 uM, cell line HepG2-A16-CD81EGFP
Settings: human, HepG2-A16-CD81EGFP cells; read-out: INHIBITION
Procedure, shortened: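 Uninfected HepG2-A16-CD81EGFP cells, 3 × 10^3 per well, 1536-well, plated on prespotted compound at 10 μM final, parasite-free screening media added to match infected plates; puromycin 10 μM positive, DMSO 0.5% negative; run in parallel with 48 h PbLuc assay at 37 °C, 5% CO2; viability by CellTiter-Glo luminescence, normalized to controls.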

SMILES	cytotoxicity at 10 µM [%]
Cc1cc(C2CCCN2CCCc2nc3ccccc3o2)on1 (stereo not given)	-5.58
C[C@@H](NC(=O)c1cccn1C)c1c(-c2ccc(Cl)cc2)noc1C(=O)O	3
Cn1nnc(NCc2ccc(OCc3ccc(Cl)cc3)cc2)n1	-2.56
O=C(NCCCN1CCCC1=O)c1ccc(-n2ccc3ccccc32)s1	6.69
COCCNC(=O)NCCS(=O)(=O)N1CCN(c2cccc(C)c2)CC1	4.31
CCS(=O)(=O)N1CCC2(CC1)CN(C(=O)N(C)C)Cc1ccccc12	2.67
Cc1cccc(CN2CCCC23CCNC3)n1 (stereo not given)	4.82
CCOCC(=O)N1CCC2(CC1)CN(Cc1cccnc1)C(=O)CO2	-0.125
COc1ccc(CN2CCO[C@H]3CN(C(=O)C4CC4)CC[C@H]3C2=O)cc1	-147
Cc1ccc(N2CCC3(CCN(C(=O)C4CCOC4)CC3)CC2)nn1 (stereo not given)	-0.28
CCN(CC)Cc1cnc2n1CCN(C1CCOC1)CC2 (stereo not given)	-146
CN1CCN(Cc2cn3c(n2)CN(CC2CC2)CC3)CC1	-119
CCOCC1CN(Cc2ccco2)Cc2ccnn2C1 (stereo not given)	-149
O=C(CC1CC1)N1CCC2(CC1)CC(Oc1ccccc1)CO2 (stereo not given)	-0.82
Cc1ccc(CN2CCC3(CC2)CC(NC(=O)c2ccccn2)CO3)o1 (stereo not given)	3.8
COc1cc(CCO)c(OC)c2c1OCO2	-5.6
O=C(CC1Cn2ncnc2NC1=O)Nc1ccccc1 (stereo not given)	6.11
COc1ccc(C(C)Nc2nc3c(C)nn(C)c3c(=O)n2C)cc1 (stereo not given)	1.89
Cc1nccn1-c1ccc(CN2CC3C[C@@H](O)CN3C[C@@H]2C)cc1 (stereo not given in full)	6.26
CNc1cncc(C2CCCN2S(=O)(=O)c2ccccc2)n1 (stereo not given)	-22
O=C1Nc2ccccc2CN(CC2CCCC2)C12CCNC2 (stereo not given)	7.83
Cc1cnn(-c2ccc(S(=O)(=O)N(C)CC(F)F)cc2F)c1	9.75

SMILES	cytotoxicity at 10 µM [%]
CCn1cc(NC(=O)N2CCN(C(=O)Oc3ccccc3)CC2)cn1	1.1
CC(C(=O)N1CCCC1)S(=O)(=O)Cc1nc(C(C)(C)C)no1 (stereo not given)	8.18
CC(C)(C)CC(=O)N1CCc2sccc2C1	3.61
CCCc1c(C(=O)N2CCN(c3ncccn3)CC2)cnn1C	3.38
COc1cc(CO)ccc1OCc1nc(C(C)C)no1	6.3
COC(=O)c1cccc(S(=O)(=O)Nc2ncc(C)s2)c1	0.158
CCC1CCCCCN1C(=O)c1ccc(N2CCC(O)CC2)cc1 (stereo not given)	-9.77
Cc1ccc(-c2nnn(CCN3C(=O)CCC3=O)n2)cc1	1.33
COC(=O)C1CCN(C(=O)Cn2ccc(-c3ccsc3)n2)CC1	-6.58
CC(C)(C)CN(CCC#N)C(=O)Nc1cccc(N2CCNC2=O)c1	-9.86
Cc1nnc(NC(=O)N2CCC(N3CCCCC3)CC2)s1	7.15
CS(=O)(=O)c1cccc(S(=O)(=O)NC(=O)c2cscn2)c1	1.33
COc1cc2c(nn1)CCN(Cc1noc(-c3ccccc3)n1)C2	-1.49
CCC(C)S(=O)(=O)N(Cc1ccco1)Cc1ccccc1O (stereo not given)	9.99
Cc1csc(C(C)(C)NCc2ncc(-c3ccc(F)cc3)o2)n1	8.27
CN(C)C(=O)c1cccc(CCNS(=O)(=O)c2ccccc2)c1	-4.12
NC(=O)CC1CCN(CC(O)c2ccc(Br)cc2)CC1 (stereo not given)	-7.74
CCn1c(C)nnc1CN(C)C1CCN(Cc2ccon2)C1 (stereo not given)	0.793
Cn1nc2c(cc1=O)CN(CC(=O)Nc1nncs1)CC2	-9.55
Oc1cccc(C2CN(c3nnc(C4CC4)s3)CCO2)c1 (stereo not given)	1.07
CC(C)c1cnc(CN(C)C2CCN(CCc3ccncc3)C2)o1 (stereo not given)	-0.296
COCCNC(=O)C1CCCN1S(=O)(=O)c1sc(=O)[nH]c1C (stereo not given)	2.17

SMILES	cytotoxicity at 10 µM [%]
OCC(O)CSCc1nnc(-c2ccc(Cl)cc2)o1 (stereo not given)	10.8
O=C(Cc1cnn(-c2ccccc2)n1)NC1CCOCC1	-9.72
CCC1CN(C(=O)c2[nH]nc(C)c2Br)CCO1 (stereo not given)	-3.22
O=C(NC1CCN(c2ncccn2)CC1)c1cc2c([nH]c1=O)CCC2	1.28
O=C(CC(F)(F)F)NC(c1ccc(Cl)cc1)c1ncon1 (stereo not given)	2.14
Cc1nn(C)c(C)c1CC(C)NC(=O)NCc1ccoc1C (stereo not given)	0.43
CC(=O)NCCc1ccc(S(=O)(=O)Nc2ccc(C)cc2F)s1	-5.48
O=C1NC(c2cnc(C3CCC3)s2)Nc2ncccc21 (stereo not given)	0.992
CC1CN(Cc2ccccc2)CCCN1CCNS(C)(=O)=O (stereo not given)	-3.72
CC(C)c1nc(C2CCCN(c3cnc4ccccc4n3)C2)no1 (stereo not given)	2.11
CCN(C)CC1CCN(C(=O)Nc2ccc(C)cc2)C1 (stereo not given)	2.89
CSC1(CNC(=O)c2cccc(-n3cccn3)c2)CCOCC1	-2.44
CC(NCC(F)(F)F)c1ccc(S(C)(=O)=O)c(F)c1 (stereo not given)	1.79
CC(c1cccnc1)N(C)Cc1csc(-c2ccccn2)n1 (stereo not given)	-10.4
Fc1ccc(CN2CCCC(Cn3cncn3)C2)c2ncccc12 (stereo not given)	-12.4
Cc1cc(C)n(CC(C)CNC(=O)[C@@H](C)NC(=O)OC(C)(C)C)n1 (stereo not given in full)	-4.25
Cc1ccc2nc(C(=O)N3C[C@@H](C(=O)O)[C@H](c4ccccc4)C3)cn2c1	5.96
Cc1ccc2nc(CN3CCN(C4CCCCC4)C(=O)C3)cc(O)c2c1	12.9
NC(=O)c1cncc(N2CCN(Cc3cccc4nsnc34)CC2)n1	8.15
COCc1ncc(CN2CCC3(CCNC(=O)CC3)CC2)cn1	-147
COCCC1(CO)CCCN(Cc2ccc(C(F)(F)F)nc2)C1 (stereo not given)	-146
CN(C)CC1(O)CCCN(C(=O)CCn2cc(Cl)cn2)C1 (stereo not given)	-138

SMILES	cytotoxicity at 10 µM [%]
COc1cccc2ccc(N3CCC(O)(c4ccc(C)cn4)CC3)nc12	-0.942
COCC(c1ccccn1)N(C)C(=O)c1cc(-c2cccn2C)n[nH]1 (stereo not given)	-3.39
COCC(=O)NCc1cc2n(n1)CCCN(Cc1ccccc1SC)C2	2.04
COc1cccc(Cl)c1C(C(=O)O)N1CCC(Cn2cccn2)CC1 (stereo not given)	-12.5
CC(C)C1CN(c2nccc(N)n2)CCC(=O)N1Cc1ccc(F)cc1 (stereo not given)	-5.04
Cc1nn(C)c2nc(N3CCNC(=O)C3C(C)C)sc12 (stereo not given)	-10
COc1ccc(CCN)cc1-c1ccc(S(C)(=O)=O)cc1	-6.23
O=c1cc(CN2CCCCC2c2cccc(F)c2)[nH]c2ncnn12 (stereo not given)	-3.46
Cc1nc2c(c(NC(C)c3nnn[nH]3)n1)Cc1ccccc1OC2 (stereo not given)	1.07
CCOC(=O)c1n[nH]cc1CN1CCOC(Cc2ccc(F)cc2)C1 (stereo not given)	-3.92
CCn1cc(C(=O)N2CCCC3(CCC(=O)N(CCC(C)C)C3)C2)cn1 (stereo not given)	-1.19
CC(=O)C1(c2ccccc2)CCN(C(=O)C2CNCCO2)CC1 (stereo not given)	-3.73
O=C(c1cncc(N2CCCC3(CCNCC3)CC2)n1)N1CCCCC1	-3.38
CC(=O)NCCNC(=O)C1(N2CCCCC2)Cc2ccccc2C1	-6.53
CCc1ccc2nc(NCCOCCO)cc(C)c2c1	-2.78
Cc1nn(C)c2ncnc(N3CCCC(OCc4ccccn4)C3)c12 (stereo not given)	7.96
COCCCN1CC2(CCCN(c3ncc4nc[nH]c4n3)C2)CCC1=O (stereo not given)	-5.64
O=C(NCCc1nccs1)c1cn(CCN2CCNCC2)nn1	-4.41
O=C(c1ccc(-c2cnco2)cc1)N1CCC(Nc2cccnn2)CC1	-0.692
COc1ncccc1NC(=O)N(Cc1ccccn1)C1CC1	9.11
Cc1nn(C)c(C)c1C1CCCN1C(=O)c1ccc2c(c1)OCCO2 (stereo not given)	-10.6
CN(CC(N)=O)CC(=O)N1CC=C(c2ccccc2)CC1	-5.1

SMILES	cytotoxicity at 10 µM [%]
c1ccc2nc(N3CCOC(Cn4cncn4)C3)cnc2c1 (stereo not given)	-11.5
CC(Cn1cccn1)NCc1csc(-c2ccsc2)n1 (stereo not given)	-3.96
CN1CCC/C1=N\S(=O)(=O)c1ccc(NC(=O)c2ccsc2)cc1	6.49
CCc1nc(C)c(C(=O)N2CCCN(Cc3cnn(C)c3)CC2)s1	-2.41
CC(C)(C)NCc1ccc(OCc2ccc3c(c2)OCCO3)cc1	1.99
CN1CCC2(CC1)C(=O)N(c1cccnc1)c1ccc(F)cc12	3.65
COCC(=O)N1CCN(Cc2cccnc2)c2ncccc2C1	10.2
COCCNC(=O)[C@H]1CN(Cc2scnc2C)C[C@H]2OCC[C@@H]12	-8.94
O=C(C1CCOCC1)N1C[C@@H]2[C@@H](C1)OCC(=O)N2Cc1ccncc1	-8.8
COc1cccc(CN2CCC3(CC2)CCN(C(=O)[C@@H]2CCCO2)C3)c1	0.523
O=C(C1CCC1)N1CCO[C@H]2[C@H](OCCCn3cccn3)CC[C@@H]21	16.7
c1c2c(nn1CC1CCOCC1)C(CNC1CCOCC1)OCC2 (stereo not given)	5.83
Cc1ccsc1C(=O)N1CC[C@H]2CO[C@H](CN(C)C)[C@H]2C1	2.93
CN(Cc1ccco1)C[C@@H]1OC[C@H]2CN(Cc3nccs3)CC[C@H]21	-5.46
O=C1CCCN1Cc1ncn2c1CN(C(=O)N1CCCC1)CCC2	-2.36
CNCC(=O)N1CC(c2cc(Nc3nc(C)cs3)nc(C)n2)C1	-21.2
CC(C)CCN1C[C@@H]2OCCN(c3ncc(F)cn3)[C@@H]2C1	4.91
Cc1cccc(CN2CCc3[nH]nc(C(=O)N(C)C)c3C2)n1	-0.596
Cn1cc(CN2CC[C@@H]3[C@H]2CCC(=O)N3c2ccccc2)cn1	7.42
Cc1cccc(CN2CCn3cc(Cn4cccn4)nc3C2)n1	3.27
CCc1cnc(N2C[C@@H]3C[C@H](C(=O)NC)[C@H](C2)O3)nc1	9.76
CCc1cnc(N2C[C@@H]3C[C@H](C(=O)N(C)C)[C@H](C2)O3)nc1	-12.1
